According to ChEMBL document CHEMBL3351726 (J Med Chem, 2014):
Calls of active or inactive are those of the source. The calls are words filed in the database; no cut-off is given here. Residues, ends and D or L forms follow the SMILES beside them.

Columns and labels:
[1] = Retention time of the compound measured over 30 mins at flow rate of 1 mL/min by HPLC; type: physicochemical; settings: 0.5 h
Procedure, shortened: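 Reversed-phase analytical HPLC or LC−MS on a SymmetryShield RP18 column (5 μm, 4.6 × 150 mm). Gradient 10−60% B over 30 min at 1 mL/min; A = 0.1% TFA in water, B = 0.1% TFA in acetonitrile.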

HEK293 = test: Selectivity ratio of IC50 for rat Nav1.2 expressed in HEK-293 cells to IC50 for human Nav1.7 expressed in HEK-293 cells; type: cell-based
[2] = target: T1, Sodium channel protein type 9 subunit alpha (Homo sapiens, UniProt Q15858); test: Inhibition of human Nav1.7 expressed in HEK-293 cells at -130 to -110 mV holding potential by whole-cell voltage clamp analysis; type: cell-based, HEK293
Target sequence in this assay (Q15858 whole entry): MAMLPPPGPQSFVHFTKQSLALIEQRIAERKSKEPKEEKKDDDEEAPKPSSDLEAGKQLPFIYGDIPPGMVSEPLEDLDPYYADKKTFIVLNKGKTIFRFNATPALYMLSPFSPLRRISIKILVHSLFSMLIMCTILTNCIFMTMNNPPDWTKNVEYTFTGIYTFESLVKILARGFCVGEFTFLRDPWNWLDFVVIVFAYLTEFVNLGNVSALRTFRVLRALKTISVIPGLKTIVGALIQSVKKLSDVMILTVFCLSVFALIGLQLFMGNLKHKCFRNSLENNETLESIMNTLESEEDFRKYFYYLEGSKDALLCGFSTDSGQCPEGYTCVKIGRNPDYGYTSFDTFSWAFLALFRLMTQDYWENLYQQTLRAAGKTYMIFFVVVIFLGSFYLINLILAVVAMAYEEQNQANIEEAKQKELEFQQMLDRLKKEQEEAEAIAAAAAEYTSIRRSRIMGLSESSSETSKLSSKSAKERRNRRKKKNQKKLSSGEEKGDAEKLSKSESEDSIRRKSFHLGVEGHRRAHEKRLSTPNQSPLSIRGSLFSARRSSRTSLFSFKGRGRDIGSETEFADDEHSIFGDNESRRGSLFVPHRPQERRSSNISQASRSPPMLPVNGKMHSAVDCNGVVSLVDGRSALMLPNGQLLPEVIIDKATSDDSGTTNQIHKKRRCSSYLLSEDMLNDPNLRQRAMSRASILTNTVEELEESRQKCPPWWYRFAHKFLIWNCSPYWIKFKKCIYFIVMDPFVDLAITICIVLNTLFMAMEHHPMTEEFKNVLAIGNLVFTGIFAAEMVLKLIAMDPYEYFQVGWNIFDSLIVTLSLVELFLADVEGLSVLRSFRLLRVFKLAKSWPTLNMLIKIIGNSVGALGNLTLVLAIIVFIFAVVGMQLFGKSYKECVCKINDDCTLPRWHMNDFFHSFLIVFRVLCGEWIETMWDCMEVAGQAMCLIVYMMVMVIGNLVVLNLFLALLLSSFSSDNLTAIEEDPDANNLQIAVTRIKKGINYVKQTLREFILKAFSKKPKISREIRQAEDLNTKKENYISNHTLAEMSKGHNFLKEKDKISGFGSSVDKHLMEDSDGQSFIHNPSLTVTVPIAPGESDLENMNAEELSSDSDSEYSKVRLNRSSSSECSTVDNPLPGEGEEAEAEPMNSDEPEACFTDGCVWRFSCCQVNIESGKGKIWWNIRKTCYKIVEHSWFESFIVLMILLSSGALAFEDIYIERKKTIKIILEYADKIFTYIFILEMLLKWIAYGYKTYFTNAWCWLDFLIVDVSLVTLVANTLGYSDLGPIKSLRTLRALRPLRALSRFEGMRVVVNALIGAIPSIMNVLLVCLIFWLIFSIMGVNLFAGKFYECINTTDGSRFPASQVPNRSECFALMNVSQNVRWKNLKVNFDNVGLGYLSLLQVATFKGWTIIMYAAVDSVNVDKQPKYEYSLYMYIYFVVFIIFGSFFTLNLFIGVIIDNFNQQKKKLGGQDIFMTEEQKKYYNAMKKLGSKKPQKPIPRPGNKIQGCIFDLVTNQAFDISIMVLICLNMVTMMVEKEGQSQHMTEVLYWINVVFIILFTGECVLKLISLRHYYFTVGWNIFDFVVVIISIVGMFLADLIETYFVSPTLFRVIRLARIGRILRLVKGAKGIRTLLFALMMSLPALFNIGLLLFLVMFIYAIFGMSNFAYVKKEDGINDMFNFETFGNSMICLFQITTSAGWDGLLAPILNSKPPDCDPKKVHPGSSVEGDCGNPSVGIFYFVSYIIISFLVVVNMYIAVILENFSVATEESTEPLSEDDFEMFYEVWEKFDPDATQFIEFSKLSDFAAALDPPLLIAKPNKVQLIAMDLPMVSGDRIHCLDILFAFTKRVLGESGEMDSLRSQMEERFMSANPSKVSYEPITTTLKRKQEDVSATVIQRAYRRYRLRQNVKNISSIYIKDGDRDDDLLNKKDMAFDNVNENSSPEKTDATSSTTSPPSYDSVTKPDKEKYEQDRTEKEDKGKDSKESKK

[3] = Retention time of the compound measured over 6 mins at flow rate of 0.5 mL/min by HPLC; type: physicochemical; settings: 0.1 h
[4] = Retention time of the compound measured over 15 mins at flow rate of 1 mL/min by HPLC
[5] = target: T1, Sodium channel protein type 9 subunit alpha; test: Inhibition of human Nav1.7 expressed in HEK-293 cells assessed as time for channel-mediated current inhibition at 2 nM by time-course experiment; type: cell-based; settings: HEK293
Procedure, shortened: (§1)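 HEK-293 cells on poly-D-lysine-coated dishes in DMEM at 37 °C, 5% CO2; recorded 12−48 h after plating. Whole-cell voltage-clamp sodium currents under continuous perfusion with extracellular solution. Compounds applied via a gravity-driven superfusion pipette array with its outlet about 100 μm from the cell.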
Target sequence in this assay (Q15858 whole entry, looked up): as the sequence (Q15858 whole entry) above

[6] = target: T1, Sodium channel protein type 9 subunit alpha; test: Inhibition of human Nav1.7 expressed in HEK-293 cells assessed as inhibition of channel-mediated current at 1 nM by time-course experiment; type: cell-based; settings: HEK293; procedure, shortened: as §1
Target sequence in this assay (Q15858 whole entry, looked up): as the sequence (Q15858 whole entry) above

[7] = target: T1, Sodium channel protein type 9 subunit alpha; test: Inhibition of human Nav1.7 expressed in HEK-293 cells assessed as inhibition of channel-mediated current at 1 nM followed by wash-out and compound treatment at 0.1 nM by time-course experiment relative to initial peak amplitude; type: cell-based; settings: HEK293; procedure, shortened: as §1
Target sequence in this assay (Q15858 whole entry, looked up): as the sequence (Q15858 whole entry) above

SMILES	Retention_time [1]	Ratio IC50 (HEK293)	IC50 [2]	Retention_time [3]	Retention_time [4]	TIME [5]	inhibition [6]	inhibition [7]
CSCC[C@@H]1NC(=O)CNC(=O)[C@H](CCC(=O)O)NC(=O)[C@@H]2CSSC[C@H](NC(=O)[C@@H](N)Cc3ccc(O)cc3)C(=O)N[C@@H](CCC(N)=O)C(=O)N[C@@H](CCCCN)C(=O)N[C@@H](Cc3c[nH]c4ccccc34)C(=O)N[C@@H](CCSC)C(=O)N[C@@H](Cc3c[nH]c4ccccc34)C(=O)N[C@@H]([C@@H](C)O)C(=O)N[C@H]3CSSC[C@H](NC(=O)[C@H](C(C)C)NC1=O)C(=O)N[C@@H](CCCNC(=N)N)C(=O)N[C@@H](CC(C)C)C(=O)N[C@@H](Cc1c[nH]c4ccccc14)C(=O)N[C@H](C(=O)N[C@@H](CCCCN)C(=O)N[C@@H](CCCCN)C(=O)N[C@@H](CCCCN)C(=O)N[C@@H](CC(C)C)C(=O)N[C@@H](Cc1c[nH]c4ccccc14)C(=O)Nc1ccccc1)CSSC[C@H](NC(=O)[C@H](CCCCN)NC(=O)[C@H](CCCNC(=N)N)NC(=O)[C@H](CCC(=O)O)NC(=O)[C@H](CO)NC(=O)[C@H](CC(=O)O)NC3=O)C(=O)N2	14.13 min	4	0.8 nM	2.57 min				
CSCC[C@@H]1NC(=O)CNC(=O)[C@H](CCC(=O)O)NC(=O)[C@@H]2CSSC[C@H](NC(=O)[C@@H](N)Cc3ccc(O)cc3)C(=O)N[C@@H](CCC(N)=O)C(=O)N[C@@H](CCCCN)C(=O)N[C@@H](Cc3c[nH]c4ccccc34)C(=O)N[C@@H](CCSC)C(=O)N[C@@H](Cc3c[nH]c4ccccc34)C(=O)N[C@@H]([C@@H](C)O)C(=O)N[C@H]3CSSC[C@H](NC(=O)[C@H](C(C)C)NC1=O)C(=O)N[C@@H](CCCNC(=N)N)C(=O)N[C@@H](CC(C)C)C(=O)N[C@@H](Cc1c[nH]c4ccccc14)C(=O)N[C@H](C(=O)N[C@@H](CCCCN)C(=O)N[C@@H](CCCCN)C(=O)N[C@@H](CCCCN)C(=O)N[C@@H](CC(C)C)C(=O)N[C@@H](Cc1c[nH]c4ccccc14)C(=O)O)CSSC[C@H](NC(=O)[C@H](CCCCN)NC(=O)[C@H](CCCNC(=N)N)NC(=O)[C@H](C)NC(=O)[C@H](CO)NC(=O)[C@H](CC(=O)O)NC3=O)C(=O)N2	14.54 min	40			9.29 min	0.0606 h		
COC(=O)[C@H](Cc1c[nH]c2ccccc12)NC(=O)[C@H](CC(C)C)NC(=O)[C@H](CCCCN)NC(=O)[C@H](CCCCN)NC(=O)[C@H](CCCCN)NC(=O)[C@@H]1CSSC[C@@H]2NC(=O)[C@H](CCCCN)NC(=O)[C@H](CCCNC(=N)N)NC(=O)[C@H](CCC(=O)O)NC(=O)[C@H](CO)NC(=O)[C@H](CC(=O)O)NC(=O)[C@@H]3CSSC[C@H](NC(=O)[C@H](C(C)C)NC(=O)[C@H](CCSC)NC(=O)CNC(=O)[C@H](CCC(=O)O)NC(=O)[C@H](CSSC[C@H](NC(=O)[C@@H](N)Cc4ccc(O)cc4)C(=O)N[C@@H](CCC(N)=O)C(=O)N[C@@H](CCCCN)C(=O)N[C@@H](Cc4c[nH]c5ccccc45)C(=O)N[C@@H](CCSC)C(=O)N[C@@H](Cc4c[nH]c5ccccc45)C(=O)N[C@@H]([C@@H](C)O)C(=O)N3)NC2=O)C(=O)N[C@@H](CCCNC(=N)N)C(=O)N[C@@H](CC(C)C)C(=O)N[C@@H](Cc2c[nH]c3ccccc23)C(=O)N1	13.17 min	5	0.6 nM	2.93 min				
CNC(=O)[C@H](Cc1c[nH]c2ccccc12)NC(=O)[C@H](CC(C)C)NC(=O)[C@H](CCCCN)NC(=O)[C@H](CCCCN)NC(=O)[C@H](CCCCN)NC(=O)[C@@H]1CSSC[C@@H]2NC(=O)[C@H](CCCCN)NC(=O)[C@H](CCCNC(=N)N)NC(=O)[C@H](CCC(=O)O)NC(=O)[C@H](CO)NC(=O)[C@H](CC(=O)O)NC(=O)[C@@H]3CSSC[C@H](NC(=O)[C@H](C(C)C)NC(=O)[C@H](CCSC)NC(=O)CNC(=O)[C@H](CCC(=O)O)NC(=O)[C@H](CSSC[C@H](NC(=O)[C@@H](N)Cc4ccc(O)cc4)C(=O)N[C@@H](CCC(N)=O)C(=O)N[C@@H](CCCCN)C(=O)N[C@@H](Cc4c[nH]c5ccccc45)C(=O)N[C@@H](CCSC)C(=O)N[C@@H](Cc4c[nH]c5ccccc45)C(=O)N[C@@H]([C@@H](C)O)C(=O)N3)NC2=O)C(=O)N[C@@H](CCCNC(=N)N)C(=O)N[C@@H](CC(C)C)C(=O)N[C@@H](Cc2c[nH]c3ccccc23)C(=O)N1	12.44 min	83	0.042 nM	2.52 min			Active	80%
[H][C@]12CSSC[C@@H](C(=O)N[C@@H](CCCCN)C(=O)N[C@@H](CCCCN)C(=O)N[C@@H](CC(C)C)C(=O)N[C@@H](Cc3c[nH]c4ccccc34)C(=O)O)NC(=O)[C@H](Cc3c[nH]c4ccccc34)NC(=O)[C@H](CC(C)C)NC(=O)[C@H](CCCNC(=N)N)NC(=O)[C@]3([H])CSSC[C@]([H])(NC(=O)[C@]([H])([C@@H](C)O)NC(=O)[C@H](Cc4c[nH]c5ccccc45)NC(=O)[C@H](CCSC)NC(=O)[C@H](Cc4c[nH]c5ccccc45)NC(=O)[C@H](CCCCN)NC(=O)[C@H](CCC(N)=O)NC(=O)[C@@H](NC(=O)[C@@H](N)Cc4ccc(O)cc4)CSSC[C@]([H])(NC1=O)C(=O)N[C@@H](CCC(=O)O)C(=O)NCC(=O)N[C@@H](CC(C)C)C(=O)N[C@@H](C(C)C)C(=O)N3)C(=O)N[C@@H](CC(=O)O)C(=O)N[C@@H](CO)C(=O)N[C@@H](C)C(=O)N[C@@H](CCCNC(=N)N)C(=O)N[C@@H](CCCCN)C(=O)N2 (HELM PEPTIDE1{Y.C.Q.K.W.M.W.T.C.D.S.A.R.K.C.C.E.G.L.V.C.R.L.W.C.K.K.L.W}$PEPTIDE1,PEPTIDE1,2:R3-16:R3|PEPTIDE1,PEPTIDE1,9:R3-21:R3|PEPTIDE1,PEPTIDE1,15:R3-25:R3$$$V2.0)	15.35 min	1	67 nM		9.25 min			
